High-throughput results as filed in PubChem BioAssay.
Compounds with a hit are over-represented: about 2% of the library has one in this group of screens.
CaV13 FRET inh: Primary screen for inhibitors of IQ motif and Ca2+-dependent inactivation inhibitor domain binding in CACNA1D, Förster resonance energy transfer in living cells, …. HEK cells, CFP/YFP FRET ICDI-IQ, plate reader, 10 min; percent FRET-ratio fall versus neutral wells. AID 743397. actives 0.098% (n = 340,000). inhibition, % at 12.3 µM;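 active = mean replicate inhibition of at least 30% and at least 1% of replicates passing that level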;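 note: 0% = median of the neutral control wells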
TWEAK Fn14 block: inhibitors of TWEAK-Fn14 signaling, primary screen, luciferase reporter cells, uHTS; actives 2% (n = 360,000); inhibition, % at 10 µM; TWEAK-stimulated Fn14 reporter cells, luciferase luminescence, 8 h; in the data active = inhibition above about 50%
XiGFP reactiv: activators of inactive X chromosome reactivation, primary screen, imaging, XiGFP fibroblasts, GFP high-content imaging, set 2; XiGFP mouse fibroblasts, % GFP-positive cells imaging, 3 d; cells co-treated with 5-aza-dC sensitizer; scaled so ellipticine positive control = 100%; activation, % at 7.58 µM; actives 0.055% (n = 360,000); AID 743238, 2013;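 active = mean normalized replicate activation at least 10% and every replicate at or above 10%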;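 note: 0% = median of on-plate neutral control wells and 100% = ellipticine 6 µM median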
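System: 68-5-11 XiGFP fibroblast line; Timing: 3 days compound exposure; Compound dosing: one concentration, pinned; Benchmarks: positive control ellipticine, 6 µM final; Buffer or medium: DMEM containing 5-aza-dC.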
TROY signal inh: inhibitors of TROY-driven NF-kB signaling, primary screen, Q293 LMP1-TROYcd cells, NF-kB luciferase, uHTS; Q293 LMP1-TROYcd NF-kB luciferase reporter, 4 h; inhibition, % at 10 µM; actives 0.98% (n = 360,000); AID 1347056, 2019;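 active = compounds whose plate-normalised and pattern-corrected inhibition of the luciferase reporter signal at the single screening dose is 50% or more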
LGR2 antag: inhibitors of bursicon-induced LGR2 CRE-luciferase signal, primary screen, cell-based, HEK293, CRE-luciferase reporter, bursicon stimulation; inhibition, % at 9.99 µM; Drosophila bursicon receptor LGR2 (rickets); AID 720647, 2013; actives 0.35% (n = 380,000); bursicon-stimulated, 4 h;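 active = drop in luminescence signal, shown as inhibition above about 50% in the replicate tests, limit read from the data, passing the limit was not always enough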;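 note: agonist challenge used bursicon conditioned medium at about half maximal strength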
The depositor's hits bear a star; ? = inconclusive; . = no result shown.

SMILES	CaV13 FRET inh	TWEAK Fn14 block	XiGFP reactiv	TROY signal inh	LGR2 antag
Cc1ccc(Cl)cc1NC(=O)c1cc2ccccc2cc1O	-17	47	.	52*	5
C[C@@H](CO)NC(=O)c1ccc2c3n(nc2c1)-c1ccccc1CO3	-12	53*	0	28	?
O=C(c1ccc(S(=O)(=O)Cc2ccccc2Cl)c([N+](=O)[O-])c1)N1CCN(c2ccccn2)CC1	-3	69*	0	38	49
Cc1ccnc(NC(=O)c2cccs2)c1	.	-6	.	-42	.
CC(=O)Nc1ccc(NC(=O)c2ccc(N(Cc3ccccc3C)S(C)(=O)=O)cc2)cc1	-2	86*	0	-13	25
CC(C)c1[nH]nc2c1C(c1cccnc1)C(C#N)=C(N)O2 (configuration not stated)	-8	60*	.	13	.
Cc1cc2nc(-c3ccc(SCc4ccc(C(=O)O)cc4)nc3)[nH]c2cc1C	-3	22	0	52*	-41
Cc1cc(/C=c2/sc3nc4ccccc4n3c2=O)c(C)n1-c1ccccn1	-13	83*	.	75*	.
COc1cc(/C=N/NC(=Nc2ccc(C)cc2)c2nc3ccccc3s2)ccc1O	-4	107*	.	88*	.
O=C(O)c1cccc2c1C(=O)c1ccccc1-2	-5	1	0	0	8
CCC(=O)N1CC2(CN(C(=O)CN3CCOCC3)C2)c2c([nH]c3cc(OC)ccc23)[C@H]1CO	.	.	0	.	-14
CCOc1cc(/C=C2\COc3ccccc3C2=O)ccc1OCC(=O)N(C)C	-4	79*	0	2	2
O=S1(=O)Nc2c(ccc3cccnc23)-c2ccccc21	.	105*	.	71*	.
O=C(NCCO)c1cccc(Nc2nc(-c3ccccc3)c3cc(Cl)ccc3n2)c1	-9	51*	.	22	.
COc1ccc(/C=N\NC(=O)/C(=C\Nc2nccc(C)n2)NC(=O)c2ccccc2)cc1	-5	71*	.	.	10
CSc1ccc(-c2nc(CSCC(=O)N3CCOCC3)c(C)o2)cc1	-5	8	.	8	-6
Oc1ccc(C=Nc2cccc3ccccc23)c(O)c1	-21	53*	0	53*	7
c1ccc2c(c1)-c1cccc3cncc-2c13	-6	-16	0	-51	-16
O=C(NCC[C@@H]1CC[C@H](NC(=O)C2CCCCC2)[C@@H](CO)O1)c1cc(Cl)cc(Cl)c1	.	.	-1	.	-3
Cc1cccc(NC(=O)N2CCCc3ccccc32)c1C	-4	51*	0	75*	14
O=C(N[C@H]1CC[C@@H](CCNS(=O)(=O)c2ccc(F)cc2)O[C@H]1CO)C1CCCC1	.	.	0	.	-9
O=C(N/N=C\c1ccc2c(c1)OCO2)c1cncc(Br)c1	-7	58*	0	-16	16
COc1ccc(CCNc2oc(COc3ccccc3Cl)nc2C#N)cc1OC	-7	43	0	52*	-5
COc1cccc(OCCSc2nnc3sc4ccccc4n23)c1	.	-15	.	-35	.
C[C@@H]1CN([C@@H](C)CO)C(=O)c2cccc(NS(=O)(=O)c3cccs3)c2O[C@H]1CN(C)S(=O)(=O)c1ccc(Cl)cc1	.	.	-1	.	-1
COc1cccc(-c2ccc([C@@H]3[C@H](CO)N4CCCCN(C(=O)NC(C)C)C[C@@H]34)cc2)c1	.	.	0	.	1
Cc1ccc(NC2=C/C(=N/S(=O)(=O)c3cccs3)c3ccccc3C2=O)cc1C	-10	-38	0	-51	0
COc1cccc(C#Cc2ccc([C@H]3[C@H](CO)N4C(=O)CN(C(=O)Cc5cccnc5)C[C@@H]34)cc2)c1	.	.	0	.	5
